Reference: ChEMBL document CHEMBL1151472, “In vitro interactions between tacrolimus and azoles against Candida albicans determined by different methods” (2008)

How the values were obtained:
Format in all cases: functional
Candida albicans [1] = assay: Antimicrobial activity against azole-resistant Candida albicans isolate CA10 assessed as growth at 32 ug/ml co-treated with 0.031 ug/ml calcineurin signaling inhibitor tacrolimus after 48 hrs by microdilution checkboard technique relative to control; design: scale not given: the % may be the effect or the level left
In short: (§1)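 Checkerboard microdilution in RPMI 1640 (pH 7.0, 2% dextrose, 0.165 M MOPS). Azole dilutions run along columns and FK506 along rows, at 4× final concentration. Final inoculum 2.5 × 10^3 CFU/ml from Sabouraud-subcultured cells. Incubated 35°C for 48 h; OD read at 492 nm. Background from microorganism-free plates subtracted. Growth % = well OD / drug-free well OD. Triplicate on different days, values averaged.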

Candida albicans [2] = assay: Antimicrobial activity against azole-resistant Candida albicans isolate CA10 assessed as growth at 64 ug/ml co-treated with 0.031 ug/ml calcineurin signaling inhibitor tacrolimus after 48 hrs by microdilution checkboard technique relative to control; design: scale not given: the % may be the effect or the level left; in short: as §1
Candida albicans [3] = assay: Antimicrobial activity against azole-resistant Candida albicans isolate CA10 assessed as growth at 128 ug/ml co-treated with 0.031 ug/ml calcineurin signaling inhibitor tacrolimus after 48 hrs by microdilution checkboard technique relative to control; design: scale not given: the % may be the effect or the level left; in short: as §1
Candida albicans [4] = assay: Antimicrobial activity against azole-resistant Candida albicans isolate CA10 assessed as growth at 0.125 ug/ml co-treated with 0.016 ug/ml calcineurin signaling inhibitor tacrolimus after 48 hrs by microdilution checkboard technique relative to control; design: scale not given: the % may be the effect or the level left
In short: (§2)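 Checkerboard microdilution in MOPS-buffered RPMI 1640 (pH 7.0, 2% dextrose). Final ranges: azole 0.125–128 μg/ml (FLC) or 0.008–8 μg/ml (ITR, VRC), tacrolimus 0.002–0.125 μg/ml; solvent 1% in single-drug wells. Inoculum 2.5 × 10^3 CFU/ml, 35°C, 48 h. Growth % = background-subtracted OD492 of each well / drug-free well. Triplicate on different days.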

Candida albicans [5] = assay: Antimicrobial activity against azole-resistant Candida albicans isolate CA10 assessed as growth at 4 ug/ml cotreated with 0.016 ug/ml calcineurin signaling inhibitor Tacrolimus after 48 hrs by microdilution checkboard technique relative to control; design: scale not given: the % may be the effect or the level left
In short: (§3)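 CA10 in RPMI 1640 with 2% dextrose and 0.165 M MOPS, pH 7.0. Checkerboard used twofold dilutions, with azole alone in row H and the drug-free growth control in well H1. Final inoculum was 2.5 × 10^3 CFU/ml, incubated 35°C for 48 h, with OD read at 492 nm. Growth % = background-subtracted well OD / drug-free well OD. Run in triplicate on different days.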

Candida albicans [6] = assay: Antimicrobial activity against azole-resistant Candida albicans isolate CA10 assessed as growth at 16 ug/ml co-treated with 0.016 ug/ml calcineurin signaling inhibitor tacrolimus after 48 hrs by microdilution checkboard technique relative to control; design: scale not given: the % may be the effect or the level left; in short: as §2
Candida albicans [7] = assay: Antimicrobial activity against azole-resistant Candida albicans isolate CA10 assessed as growth at 0.125 ug/ml cotreated with 0.008 ug/ml calcineurin signaling inhibitor tacrolimus after 48 hrs by microdilution checkerboard technique relative to control; design: scale not given: the % may be the effect or the level left; in short: as §2
Candida albicans [8] = assay: Antimicrobial activity against azole-resistant Candida albicans isolate CA10 assessed as growth at 1 ug/ml cotreated with 0.002 ug/ml calcineurin signaling inhibitor tacrolimus after 48 hrs by microdilution checkerboard technique relative to control; design: scale not given: the % may be the effect or the level left; in short: as §2
Candida albicans [9] = assay: Antimicrobial activity against azole-resistant Candida albicans isolate CA10 assessed as growth at 8 ug/ml cotreated with 0.002 ug/ml calcineurin signaling inhibitor Tacrolimus after 48 hrs by microdilution checkboard technique relative to control; design: scale not given: the % may be the effect or the level left; in short: as §3
Candida albicans [10] = assay: Antimicrobial activity against azole-resistant Candida albicans isolate CA10 assessed as growth at 2 ug/ml cotreated with 0.008 ug/ml calcineurin signaling inhibitor Tacrolimus after 48 hrs by microdilution checkboard technique relative to control; design: scale not given: the % may be the effect or the level left; in short: as §2
Candida albicans [11] = assay: Antimicrobial activity against azole-resistant Candida albicans isolate CA10 assessed as growth at 64 ug/ml co-treated with 0.008 ug/ml calcineurin signaling inhibitor tacrolimus after 48 hrs by microdilution checkboard technique relative to control; design: scale not given: the % may be the effect or the level left; in short: as §3
Candida albicans [12] = assay: Antimicrobial activity against azole-resistant Candida albicans isolate CA10 assessed as growth at 128 ug/ml cotreated with 0.008 ug/ml calcineurin signaling inhibitor Tacrolimus after 48 hrs by microdilution checkboard technique relative to control; design: scale not given: the % may be the effect or the level left; in short: as §2
Candida albicans [13] = assay: Antimicrobial activity against azole-resistant Candida albicans isolate CA10 assessed as growth at 64 ug/ml cotreated with 0.004 ug/ml calcineurin signaling inhibitor Tacrolimus after 48 hrs by microdilution checkboard technique relative to control; design: scale not given: the % may be the effect or the level left; in short: as §3
Candida albicans [14] = assay: Antimicrobial activity against azole-resistant Candida albicans isolate CA10 assessed as growth at 1 ug/ml after 48 hrs by microdilution checkerboard technique relative to control; in short: as §2
Candida albicans [15] = assay: Antimicrobial activity against azole-resistant Candida albicans isolate CA10 assessed as growth at 2 ug/ml after 48 hrs by microdilution checkerboard technique relative to control; in short: as §2
Candida albicans [16] = assay: Antimicrobial activity against azole-resistant Candida albicans isolate CA10 assessed as growth at 32 ug/ml after 48 hrs by microdilution checkerboard technique relative to control; in short: as §2
Candida albicans [17] = assay: Antimicrobial activity against azole-resistant Candida albicans isolate CA10 assessed as growth at 128 ug/ml after 48 hrs by microdilution checkerboard technique relative to control; in short: as §2
Candida albicans [18] = assay: Antimicrobial activity against azole-resistant Candida albicans isolate CA10 assessed as growth at 0.016 ug/ml after 48 hrs by microdilution checkerboard technique relative to control; in short: as §2
Candida albicans [19] = assay: Antimicrobial activity against azole-resistant Candida albicans isolate CA10 assessed as growth at 0.002 ug/ml after 48 hrs by microdilution checkerboard technique relative to control; in short: as §2
Candida albicans [20] = assay: Antimicrobial activity against azole-resistant Candida albicans isolate CA10 co-treated with calcineurin signaling inhibitor tacrolimus after 48 hrs by microdilution checkerboard technique; conditions: isolate CA10, 48 h
In short: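 Checkerboard microdilution in MOPS-buffered RPMI 1640 (pH 7.0, 2% dextrose) with 2.5 × 10^3 CFU/ml for 48 h at 35°C. Final FK506 was 0.002–0.125 μg/ml. Azole finals were FLC 0.125–128 μg/ml, and ITR and VRC 0.008–8 μg/ml. MIC80 is an 80% OD492 decrease vs drug-free control. Interaction was scored by FICI (synergy ≤0.5, antagonism >4) and by ΔE from triplicates.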

Candida albicans [21] = assay: Antimicrobial activity against azole-resistant Candida albicans isolate CA10 assessed as growth at 0.125 ug/ml cotreated with 0.125 ug/ml calcineurin signaling inhibitor Tacrolimus after 48 hrs by microdilution checkboard technique relative to control; design: scale not given: the % may be the effect or the level left; in short: as §2
Candida albicans [22] = assay: Antimicrobial activity against azole-resistant Candida albicans isolate CA10 assessed as growth at 1 ug/ml co-treated with 0.125 ug/ml calcineurin signaling inhibitor tacrolimus after 48 hrs by microdilution checkboard technique relative to control; design: scale not given: the % may be the effect or the level left; in short: as §2
Candida albicans [23] = assay: Antimicrobial activity against azole-resistant Candida albicans isolate CA10 assessed as growth at 128 ug/ml cotreated with 0.125 ug/ml calcineurin signaling inhibitor Tacrolimus after 48 hrs by microdilution checkboard technique relative to control; design: scale not given: the % may be the effect or the level left; in short: as §2

## OC(Cn1cncn1)(Cn1cncn1)c1ccc(F)cc1F [FLUCONAZOLE]
Candida albicans [1]
  Activity: 16%
Candida albicans [2]
  Activity: 13%
Candida albicans [3]
  Activity: 14%
Candida albicans [4]
  Activity: 38%
Candida albicans [5]
  Activity: 18%
Candida albicans [6]
  Activity: 19%
Candida albicans [7]
  Activity: 60%
Candida albicans [8]
  Activity: 50%
Candida albicans [9]
  Activity: 38%
Candida albicans [10]
  Activity: 22%
Candida albicans [11]
  Activity: 21%
Candida albicans [12]
  Activity: 39%
Candida albicans [13]
  Activity: 27%
Candida albicans [14]
  Activity: 56%
Candida albicans [15]
  Activity: 54%
Candida albicans [16]
  Activity: 48%
Candida albicans [17]
  Activity: 48%
Candida albicans [18]
  Activity: 96%
Candida albicans [19]
  Activity: 97%
Candida albicans [20]
  MIC: 0.25 µg/mL
Candida albicans [21]
  Activity: 25%
Candida albicans [22]
  Activity: 3%
Candida albicans [23]
  Activity: 0%
